Results as given in publication PMC4945769 (British Journal of Pharmacology, 2016).

Assays:
NSP activity = test: Pharmacokinetic/pharmacodynamic modelling of NSP activity in rat; assay type: in vivo
Procedure, shortened: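 Rat NSP activity time courses were fitted with an indirect response model: production rate kin scaled by uninhibited DPP1 fraction 1 − C/(IC50 + C), loss rate kout, baseline taken as 100%. IC50 was the in vitro cell potency corrected for plasma protein binding. Exposure was simulated with a one-compartment PK model. kout was fitted to blood data from the onset study and bone marrow data from the recovery study.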

[1] = Plasma protein binding by equilibrium dialysis, rat plasma; assay type: in vitro ADME; settings: 10 μM, 18 h at 37°C, mean, n of at least 3
Procedure, shortened: (§1)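 Test compound at 10 μM final was added to plasma and dialysed against buffer across a 5 kD membrane in a rotating unit for 18 h at 37°C. Buffer and plasma-side aliquots were quenched in methanol and measured by LC–MS/MS. Free fraction is the mean of at least three studies.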

neutrophil elastase (NE) = test: Onset studies: NE activity in rat blood and bone marrow lysates; assay type: in vivo; settings: onset 1 (14 day study), bone marrow
Procedure, shortened: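 Rats were dosed orally twice daily with test compound, 3.6 mg·kg−1 and then 10.7 mg·kg−1 8 h later, against citrate buffer pH 3.0 vehicle. Onset 1 ran 5, 8, 10, 12 or 14 days. Femurs were taken under isoflurane 2 h after the last dose. Marrow leukocytes were lysed on ice at 10^8 cells mL−1. Lysates received Methoxysuccinyl-Ala-Ala-Pro-Val-AMC and were read by fluorescence (ex 350–380, em 450–460 nm) for up to 60 min. Initial rate came from the linear range.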

cathepsin G (CatG) = test: Onset studies: CatG activity in rat blood and bone marrow lysates; assay type: in vivo; settings: two onset studies, small assay window
Procedure, shortened: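 Male Sprague Dawley rats (200–400 g) were dosed orally twice daily, 3.6 mg·kg−1 in the morning and 10.7 mg·kg−1 8 h later, for 5–14 days (onset 1) or 1–8 days (onset 2). Vehicle was 0.1 M citrate buffer, pH 3.0. Blood and femoral marrow cells were lysed at 10^8 cells mL−1 in Triton X-100 buffer. Lysates were incubated 15 min, then given N-succinyl-Ala-Ala-Pro-Phe-pNA and read by absorbance at 405 nm for 90–120 min. Initial rate was taken from the linear range.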

PK studies in the rat = assay type: in vivo; settings: Sprague Dawley, plasma, intravenous, 1 mg·kg^−1
Procedure, shortened: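 Male Sprague Dawley rats were given test compound at 1 mg·kg−1 IV or 3 mg·kg−1 orally; dose was set by syringe weight difference. Serial tail-vein blood was taken from 2 to 1440 min and centrifuged at 4°C. Plasma was stored at −20°C and then quantified by LC–MS/MS against calibration curves in control rat plasma. Parameters were derived by non-compartmental analysis.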

DPP1 = DPP1 (Homo sapiens, UniProt P53634); test: DPP1 activity cell assay; assay type: cell-based; settings: read-out: DPP1 IC50, corrected for PPB; in vitro potency corrected for rat PPB
proteinase 3 (PR3) = test: Onset studies: PR3 activity in rat blood and bone marrow lysates; assay type: in vivo; settings: onset 1 (14 day study), bone marrow
Procedure, shortened: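 Male Sprague Dawley rats received test compound orally twice daily, 3.6 and 10.7 mg·kg−1 8 h apart, for up to 14 days. Vehicle was citrate buffer pH 3.0. Blood and femoral marrow lysates (10^8 cells mL−1, Triton X-100) were incubated 15 min, then given the 5-FAM/QXL520 quenched peptide substrate. Fluorescence (ex 320–490, em 405–520 nm) was followed up to 60 min. Initial rate came from the linear portion.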

[2] = Plasma protein binding by equilibrium dialysis, human plasma; assay type: in vitro ADME; settings: 10 μM, 18 h at 37°C, mean, n of at least 3
Procedure, shortened: as §1

[3] = Prediction of human PK for AZ2; settings: predicted

Question: Which results are given for N#Cc1ccc(-c2ccc(C[C@@H](C#N)NC(=O)[C@@H]3CCCCN3)cc2)cc1 [AZ1, (S)‐N‐((S)‐1‐cyano‐2‐(4′‐cyanobiphenyl‐4‐yl)ethyl)piperidine‐2‐carboxamide]?
Answer: maximum reduction in protease activity in blood (NSP activity; onset studies): about 75%; PPB (%free) [1]: 4.1 %free; days of treatment to reach maximum reduction in NE activity (neutrophil elastase (NE)): 8 days; effect on CatG activity (cathepsin G (CatG)): lack of effect; clearance (PK studies in the rat): 6.67 mL/min; IC50 (DPP1): 140 nM; days of treatment to reach maximum reduction in PR3 activity (proteinase 3 (PR3)): 8 days

Question: For N#Cc1ccc(-c2ccc(C[C@@H](C#N)NC(=O)C3(N)CCOCC3)cc2)cc1 [AZ2, (S)‐4‐amino‐N‐(1‐cyano‐2‐(4′‐cyanobiphenyl‐4‐yl)ethyl)tetrahydro‐2H‐pyran‐4‐carboxamide], which “maximum reduction in protease activity in bone marrow” value (NSP activity; recovery study) is on record?
Answer: The value was 90%.

Question: And the “PPB (%free)” value [2]?
Answer: The value was 9.1 %free.

Question: And the “PPB (%free)” value [1]?
Answer: Its value is 11 %free.

Question: What about the CL [3] of the same compound?
Answer: The CL was 3.4 L/h.

Question: What about the clearance (PK studies in the rat) of the same compound?
Answer: Its clearance is 1.67 mL/min.
